Experimental data published in ChEMBL document CHEMBL1149276, “Inhibition of Streptococcus suis adhesion by dendritic galabiose compounds at low nanomolar concentration” (J Med Chem, 2004).
≈ marks a conversion by molar mass, not a printed value.

Columns and labels:
[1] = tested on: Streptococcus suis; assay: Relative potency against Streptococcus suis 628 mediated hemagglutinination of human erythrocytes measured as IC50 for monovalent galobiose compound to the multivalent compound; format: functional
In short: (§1)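 Hemagglutination MIC read-out. Bacteria (THY broth, 37 °C, static) were preincubated 5 min at room temperature with twofold inhibitor dilutions. Sialidase-treated 5% human erythrocytes were added and agglutination was scored visually after 1 h on ice. Potency is expressed relative to the monovalent reference galabioside.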

[2] = tested on: Streptococcus suis; assay: Inhibition of Streptococcus suis 628 mediated hemagglutinination of human erythrocytes; format: functional
In short: (§2)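 S. suis grown in THY broth at 37 °C without shaking. Twofold dilutions of galabiose compound were preincubated with equal volumes of bacteria for 5 min at room temperature. Then 5% sialidase-treated human erythrocytes were added. After 1 h on ice, agglutination was scored visually. MIC was taken as the lowest concentration giving complete inhibition.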

[3] = tested on: Streptococcus suis; assay: Relative potency for against treptococcus suis 628 binding to pigeon ovomucoid by surface plasmon resonance assay measured as IC50 for monovalent galobiose compound to the multivalent compound; format: functional
In short: (§3)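 SPR competition format. S. suis was cultured in THY broth at 37 °C without shaking. Bacteria were incubated 5 min with inhibitor dilutions in HBS-P buffer, then injected over the sensor chip. The surface was regenerated with 10 mM NaOH between injections. Data from repeated experiments were normalized 0–100 to build inhibition curves. Line 7 expresses potency relative to the monovalent reference.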

[4] = tested on: Streptococcus suis; assay: Relative potency against Streptococcus suis 836 mediated hemagglutinination of human erythrocytes measured as IC50 for monovalent galobiose compound to the multivalent compound; format: functional; in short: as §1
[5] = tested on: Streptococcus suis; assay: Inhibition of Streptococcus suis 836 mediated hemagglutinination of human erythrocytes; format: functional; in short: as §2
[6] = tested on: Streptococcus suis; assay: Inhibition of Streptococcus suis 628 binding to pigeon ovomucoid by surface plasmon resonance assay; format: functional, organism-based; in short: as §3
[7] = tested on: Streptococcus suis; assay: Inhibition of Streptococcus suis 628 binding to pigeon ovomucoid by ELISA; format: functional, organism-based

Compound | MIC [2] | MIC [5] | IC50 [6] | IC50 [7] | Ratio IC50 [1] | Ratio IC50 [3] | Ratio IC50 [4]
COC(=O)c1cc(OCCNC(=O)c2cc(OCCNC(=O)COCC(=O)NCCCO[C@@H]3O[C@H](CO)[C@H](O[C@H]4O[C@H](CO)[C@H](O)[C@H](O)[C@H]4O)[C@H](O)[C@H]3O)cc(OCCNC(=O)COCC(=O)NCCCO[C@@H]3O[C@H](CO)[C@H](O[C@H]4O[C@H](CO)[C@H](O)[C@H](O)[C@H]4O)[C@H](O)[C@H]3O)c2)cc(OCCNC(=O)c2cc(OCCNC(=O)COCC(=O)NCCCO[C@@H]3O[C@H](CO)[C@H](O[C@H]4O[C@H](CO)[C@H](O)[C@H](O)[C@H]4O)[C@H](O)[C@H]3O)cc(OCCNC(=O)COCC(=O)NCCCO[C@@H]3O[C@H](CO)[C@H](O[C@H]4O[C@H](CO)[C@H](O)[C@H](O)[C@H]4O)[C@H](O)[C@H]3O)c2)c1 | 2 nM (≈ 0.00538 µg/mL) | 0.04 µM (≈ 0.108 µg/mL) | 7 nM | – | 450 | 256 | 40
COC(=O)c1cccc(OCCNC(=O)COCC(=O)NCCCO[C@@H]2O[C@H](CO)[C@H](O[C@H]3O[C@H](CO)[C@H](O)[C@H](O)[C@H]3O)[C@H](O)[C@H]2O)c1 | 900 nM (≈ 0.623 µg/mL) | 1.6 µM (≈ 1.11 µg/mL) | 1800 nM | 45 µM | – | – | –
O=C(CCN(CCNC(=O)CCN(CCC(=O)NCCN(CCC(=O)NCCNC(=O)COCC(=O)NCCCO[C@@H]1O[C@H](CO)[C@H](O[C@H]2O[C@H](CO)[C@H](O)[C@H](O)[C@H]2O)[C@H](O)[C@H]1O)CCC(=O)NCCNC(=O)COCC(=O)NCCCO[C@@H]1O[C@H](CO)[C@H](O[C@H]2O[C@H](CO)[C@H](O)[C@H](O)[C@H]2O)[C@H](O)[C@H]1O)CCN(CCC(=O)NCCN(CCC(=O)NCCNC(=O)COCC(=O)NCCCO[C@@H]1O[C@H](CO)[C@H](O[C@H]2O[C@H](CO)[C@H](O)[C@H](O)[C@H]2O)[C@H](O)[C@H]1O)CCC(=O)NCCNC(=O)COCC(=O)NCCCO[C@@H]1O[C@H](CO)[C@H](O[C@H]2O[C@H](CO)[C@H](O)[C@H](O)[C@H]2O)[C@H](O)[C@H]1O)CCC(=O)NCCN(CCC(=O)NCCNC(=O)COCC(=O)NCCCO[C@@H]1O[C@H](CO)[C@H](O[C@H]2O[C@H](CO)[C@H](O)[C@H](O)[C@H]2O)[C@H](O)[C@H]1O)CCC(=O)NCCNC(=O)COCC(=O)NCCCO[C@@H]1O[C@H](CO)[C@H](O[C@H]2O[C@H](CO)[C@H](O)[C@H](O)[C@H]2O)[C@H](O)[C@H]1O)CCC(=O)NCCNC(=O)COCC(=O)NCCCO[C@@H]1O[C@H](CO)[C@H](O[C@H]2O[C@H](CO)[C@H](O)[C@H](O)[C@H]2O)[C@H](O)[C@H]1O)NCCNC(=O)COCC(=O)NCCCO[C@@H]1O[C@H](CO)[C@H](O[C@H]2O[C@H](CO)[C@H](O)[C@H](O)[C@H]2O)[C@H](O)[C@H]1O | 0.3 nM (≈ 0.00162 µg/mL) | 0.002 µM (≈ 0.0108 µg/mL) | 7 nM | – | 3000 | 256 | 800
COC(=O)c1cc(OCCNC(=O)COCC(=O)NCCCOCCOCCOCCCNC(=O)COCC(=O)NCCCO[C@@H]2O[C@H](CO)[C@H](O[C@H]3O[C@H](CO)[C@H](O)[C@H](O)[C@H]3O)[C@H](O)[C@H]2O)cc(OCCNC(=O)COCC(=O)NCCCOCCOCCOCCCNC(=O)COCC(=O)NCCCO[C@@H]2O[C@H](CO)[C@H](O[C@H]3O[C@H](CO)[C@H](O)[C@H](O)[C@H]3O)[C@H](O)[C@H]2O)c1 | 9 nM (≈ 0.017 µg/mL) | 0.1 µM (≈ 0.189 µg/mL) | 156 nM | – | 100 | 12 | 16

Further lines, with some results ahead:

MIC [2] | MIC [5] | IC50 [6] | IC50 [7] | Compound | Ratio IC50 [1] | Ratio IC50 [3] | Ratio IC50 [4]
6 nM (≈ 0.0075 µg/mL) | 0.07 µM (≈ 0.0874 µg/mL) | 235 nM | – | COC(=O)c1cc(OCCNC(=O)COCC(=O)NCCCO[C@@H]2O[C@H](CO)[C@H](O[C@H]3O[C@H](CO)[C@H](O)[C@H](O)[C@H]3O)[C@H](O)[C@H]2O)cc(OCCNC(=O)COCC(=O)NCCCO[C@@H]2O[C@H](CO)[C@H](O[C@H]3O[C@H](CO)[C@H](O)[C@H](O)[C@H]3O)[C@H](O)[C@H]2O)c1 | 150 | 8 | 22
7 nM (≈ 0.00825 µg/mL) | 0.09 µM (≈ 0.106 µg/mL) | 309 nM | – | O=C(COCC(=O)NCCCO[C@@H]1O[C@H](CO)[C@H](O[C@H]2O[C@H](CO)[C@H](O)[C@H](O)[C@H]2O)[C@H](O)[C@H]1O)NCC#Cc1ccc(C#CCNC(=O)COCC(=O)NCCCO[C@@H]2O[C@H](CO)[C@H](O[C@H]3O[C@H](CO)[C@H](O)[C@H](O)[C@H]3O)[C@H](O)[C@H]2O)cc1 | 128 | 6 | 18
4 nM (≈ 0.00472 µg/mL) | 0.05 µM (≈ 0.059 µg/mL) | 293 nM | – | O=C(COCC(=O)NCCCO[C@@H]1O[C@H](CO)[C@H](O[C@H]2O[C@H](CO)[C@H](O)[C@H](O)[C@H]2O)[C@H](O)[C@H]1O)NCC#Cc1cccc(C#CCNC(=O)COCC(=O)NCCCO[C@@H]2O[C@H](CO)[C@H](O[C@H]3O[C@H](CO)[C@H](O)[C@H](O)[C@H]3O)[C@H](O)[C@H]2O)c1 | 225 | 6 | 32
